Screening data from PubChem.
Mdm2 ligase inh: blocks human Mdm2 ubiquitin ligase activity; Q00987; cell-based MDM2 ubiquitination luciferase reporter, 2 h; 0 = plate control, 100 = twice control, blank-subtracted; signal enhancement, % at 5 µM; hit rate 0.11% among 210,000; AID 1230;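 active = signal enhancement of 30% or more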;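 also: luminescence tracks abundance of the self-degrading MDM2-luciferase fusion protein; higher signal means inhibition of MDM2 E3 ligase activity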
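System: stable MDM2–luciferase fusion reporter cells / Input: 2000 cells seeded into each well / Schedule: 4 h settle plus 2 h compound, 37 °C / Compound: single-point 5 µM / Buffer or medium: cells held in DMEM / Benchmarks: control and blank well means / Evaluation: percent signal gain over controls, blank-subtracted / Measured by: luciferase luminescence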
Insulin prom inh: TRM-6 insulin promoter activity inhibition; inhibition, % at 2 µM; TRM-6 cells, insulin promoter-eGFP reporter, imaging; reporter expression induced with tamoxifen; hit rate 0.9% among 130,000;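 active = inhibition above the mean plus 3 SD, with well images judged a real hit on visual review, cut at about 60% in these data, passing the limit was not always enough; inconclusive = inhibition over the cutoff but images rejected on review; inactive = inhibition not above the cutoff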
Hsp70 act: switches on Hsp70 transcription; activation, % at 10 µM; HeLa Hsp70 promoter luciferase reporter, luminescence; scaled: vehicle 0, proteasome-inhibitor control 100%; hit rate 0.04% among 200,000;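 active = activation above the mean across all tested compounds plus 3 SD, cutoff set per campaign, cut at about 5.5% in these data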;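 also: 100% = MG132 at 30 µM as the positive control and 0% = DMSO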
RBBP9 inh: human RBBP9 hydrolase inhibition; O75884; recombinant RBBP9, FP-Rh probe fluorescence polarization; inhibition, % at 7.94 µM; hit rate 0.2% among 220,000;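 active = inhibition above the campaign mean of all tested compounds plus 3 SD, cut at about 14% in these data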;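 also: plate controls were DMSO wells with RBBP9 for no effect and wells lacking RBBP9 protein for full effect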
Target sequence (O75884 whole entry, looked up): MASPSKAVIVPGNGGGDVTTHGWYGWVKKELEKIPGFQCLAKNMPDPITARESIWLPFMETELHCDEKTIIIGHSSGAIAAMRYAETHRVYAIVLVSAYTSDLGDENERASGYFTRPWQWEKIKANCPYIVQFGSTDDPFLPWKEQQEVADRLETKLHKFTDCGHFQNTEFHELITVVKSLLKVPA
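Measured by – fluorescence polarization · Test system – RBBP9 protein · Input – 2.5 µM RBBP9 dispensing solution, before mixing · Measure – percent inhibition from mP, scaled between DMSO and no-protein wells · Benchmarks – DMSO-treated enzyme wells and wells lacking RBBP9 · Times – preincubation 30 min plus labeling 45 min at 25 °C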
Wee1 degr inh: inhibitors of human Wee1 degradation. P30291. HeLa Luc-Wee1K328M stability, luciferase luminescence; 100% = proteasome inhibitor MG132 effect. reporter increase, % at 5 µM. hit rate 1.2% among 220,000;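 active = activation above the mean of all tested compounds plus 3 SD, set per screening run, cut at about 8.8% in these data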;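 also: cells exposed to compound for 20 h before luminescence read; 0% = DMSO alone and 100% = MG132 at 30 µM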
Target sequence (P30291 whole entry K328M): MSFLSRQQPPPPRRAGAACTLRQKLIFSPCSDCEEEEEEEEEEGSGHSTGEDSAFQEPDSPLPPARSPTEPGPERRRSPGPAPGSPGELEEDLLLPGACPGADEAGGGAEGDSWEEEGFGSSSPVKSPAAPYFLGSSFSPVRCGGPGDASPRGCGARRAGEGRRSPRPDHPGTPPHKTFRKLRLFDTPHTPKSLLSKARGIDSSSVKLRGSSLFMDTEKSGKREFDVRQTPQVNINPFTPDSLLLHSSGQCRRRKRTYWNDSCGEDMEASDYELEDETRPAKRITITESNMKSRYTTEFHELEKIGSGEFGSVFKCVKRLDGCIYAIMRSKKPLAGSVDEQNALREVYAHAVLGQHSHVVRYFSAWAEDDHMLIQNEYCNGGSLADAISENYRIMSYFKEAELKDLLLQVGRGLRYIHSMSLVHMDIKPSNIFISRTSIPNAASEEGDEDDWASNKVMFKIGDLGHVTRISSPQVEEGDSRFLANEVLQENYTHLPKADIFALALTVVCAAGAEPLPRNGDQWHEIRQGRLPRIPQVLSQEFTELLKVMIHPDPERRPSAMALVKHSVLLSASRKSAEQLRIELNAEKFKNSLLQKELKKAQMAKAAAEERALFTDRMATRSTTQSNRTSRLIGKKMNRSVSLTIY
Ins promoter up: MIN6 insulin promoter up-regulation; AID 1625; MIN6 insulin promoter-GFP reporter, high-content imaging; hits give high values; z-score at 5 µM; hit rate 0.3% among 190,000;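 active = z-score above 3 at 5 µM with at least 500 cells counted in the well; inconclusive = wells under 500 cells, flagged as cytotoxic or low count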
Wee1 degr conf: human Wee1 degradation inhibition, confirmation. shares compounds with Wee1 degr inh. hit rate 4% among 1,100. HeLa Luc-Wee1K328M degradation, luminescence; vehicle 0%, proteasome-blocked wells 100%. activation, % at 5 µM; in the data active = activation above about 8.9%
RBBP9 confirm: human RBBP9 inhibition, confirmation; shares compounds with RBBP9 inh; recombinant RBBP9, FP-Rh probe fluorescence polarization; inhibition, % at 7.94 µM; hit rate 36% among 410; AID 1537;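 active = inhibition above the hit cutoff derived for the primary screen, cut at about 15% in these data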;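 also: 0% = RBBP9 with DMSO and 100% = wells lacking RBBP9 protein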
* hit, by the source's call; ? = inconclusive; . = no result given. Shown are actives, neighbours in structure and some others; about 2.2% of the full set was active somewhere.

SMILES | Mdm2 ligase inh | Insulin prom inh | Hsp70 act | RBBP9 inh | Wee1 degr inh | Ins promoter up | Wee1 degr conf | others
CCOc1ccc(/C=N/NC(=O)Cc2cccs2)cc1 | -9.8 | . | . | -7.5 | 13.6* | -0.03 | 0.4
Cc1cc(C(=O)CSc2nc3ccccc3o2)c(C)n1CC1CCCO1 (stereo not given) | 2.4 | -42.9 | -0.3 | 0.7 | 10.9* | 0.48 | 1.0
COCCNc1oc(-c2ccc(F)cc2)nc1C#N | -12.4 | . | 1.2 | -6.3 | -2.5 | 0.59 | .
CCOC(=O)C(C)(C)N(Cc1cccc(C)c1)S(=O)(=O)c1ccc(Cl)c([N+](=O)[O-])c1 | -3.6 | . | -0.5 | -0.7 | 5.1 | 0.18 | .
CS(=O)(=O)N1CCc2cc(C(=O)NC3CC3)ccc21 | -4.0 | . | -0.3 | -5.0 | 14.1* | 0.63 | 3.3
Cc1ccccc1NC(=O)c1sc2nc3c(c(-c4ccco4)c2c1N)CCCC3 | -11.3 | . | 0.3 | 15.4* | 2.6 | 0.6 | . | RBBP9 confirm=6.6
CCOC(=O)CN(C(=O)COc1ccc2c(C)cc(=O)oc2c1)c1ccc(OCC)cc1 | . | . | 0.1 | 4.5 | 13.0* | 0.54 | 1.1
Cn1cnnc1SCC(=O)N/N=C/c1ccc(OCC(N)=O)cc1 | -16.3 | . | . | -5.8 | -3.3 | . | .
CC(C)C(=O)Nc1nnc(SCC(=O)NCc2ccc3c(c2)OCO3)s1 | 0.6 | -33.3 | -0.2 | -7.9 | 11.6* | -0.4 | 1.0
CC1(C)C(=O)NCCN1C(=O)CCCC(=O)O | 12.7 | -26.8 | -0.2 | -14.2 | 12.2* | -0.56 | 2.3
CCCn1nnc(NC(=O)/C=C/c2ccc(C(C)C)cc2)n1 | -14.5 | . | . | -6.8 | -1.2 | -0.52 | .
C=C(Cl)COc1ccc2c(C)cc(=O)oc2c1 | -9.8 | 7.9 | 0.4 | -3.8 | -3.5 | . | .
CC(C)c1onc(C(=O)NC(C)c2ccccc2)c1[N+](=O)[O-] (stereo not given) | . | . | 0.2 | 6.3 | 3.7 | 1.41 | .
CCN(CC(=O)Nc1ccccc1OC)CC(=O)Nc1ccccc1-c1ccccc1 | -10.3 | . | -0.2 | 3.0 | 2.3 | 0.25 | .
O=C(CCCN1C(=O)c2ccccc2C1=O)Nc1cccc(S(=O)(=O)NC2=NCCC2)c1 | -3.3 | . | 0.2 | -5.6 | 0.5 | 0.44 | .
COc1ccc(-c2nc(N3CCCC3)[nH]c(=O)c2C#N)cc1 | -3.6 | 0.0 | -0.5 | -5.4 | 0.8 | . | .
Cc1nn2cc(-c3ccc(Cl)cc3)nc2s1 | -27.0 | . | 0.1 | -3.9 | 13.8* | 0.27 | 0.1
CCN(CC)CCn1c(SCC(=O)Nc2cccc(OC)c2)nc2c(sc3ccccc32)c1=O | -11.6 | -26.7 | -0.1 | -6.4 | 11.8* | -0.92 | 4.7
COCCNC(=O)C(c1ccc(F)cc1)N(C(=O)CCC(=O)Nc1nccs1)c1cccc(C)c1 (stereo not given) | -3.9 | -26.7 | -0.1 | -4.7 | 4.3 | -0.27 | .
Cc1ccnc(NS(=O)(=O)c2ccc(NC(=O)CSc3nc(-c4ccccc4)cc(=O)[nH]3)cc2)n1 | -9.2 | . | 0.4 | -0.4 | 0.6 | 0.37 | .
CSc1ccccc1NS(=O)(=O)c1ccccc1 | -19.1 | 9.5 | -0.2 | 2.1 | -1.5 | -0.89 | .
Cc1cccn2c1nc(=S)n2C(=O)c1ccco1 | -2.8 | -57.1 | 0.2 | -10.7 | 12.3* | 0.34 | 10.3*
Cc1onc(-c2ccccc2)c1C(=O)N1CCN(C)CC1 | -35.5 | -100.0 | 0.0 | -3.9 | 16.5* | -0.37 | -1.5
CCCCC(=O)Nc1ccc(C(=O)N2CCC(C(=O)OCC)CC2)cc1 | -20.9 | 14.3 | -0.2 | -4.7 | -0.3 | -0.13 | .
COc1cc(CNc2ccc(N3CCN(C(C)=O)CC3)cc2)ccc1OCc1ccc(F)cc1 | -3.2 | . | -0.2 | 2.5 | 11.6* | -1.04 | 3.0
SMILES | Mdm2 ligase inh | Insulin prom inh | Hsp70 act | RBBP9 inh | Wee1 degr inh | Ins promoter up | Wee1 degr conf | others
COC(=O)COc1cccc2c(=O)n(CC(=O)NCCc3ccccc3)ccc12 | . | 25.0 | -0.1 | 18.3* | 1.2 | 0.11 | . | RBBP9 confirm=11.9
COC(CNC(=O)c1ccc2nc(-c3cccs3)c(-c3cccs3)nc2c1)OC | -13.2 | . | -0.1 | -5.0 | 11.7* | 0.11 | 5.1
Cc1ccc(O)c(-c2cc3ccccc3[nH]2)c1 | 19.1 | -206.2 | -0.2 | 1.4 | 10.9* | 0.44 | -0.2
CCOc1ccc(C(=O)O)cn1 | 2.1 | . | -0.3 | -1.9 | 0.2 | 1.52 | .
O=[N+]([O-])c1ccc(Sc2cccc[n+]2[O-])c2nonc12 | -69.2 | . | . | 19.4* | 40.0* | ? | 43.0* | RBBP9 confirm=49.6*
CCOC(=O)N1CCC(n2c(SCC(=O)NCCc3ccc(S(N)(=O)=O)cc3)nc3ccccc3c2=O)CC1 | -20.1 | -42.9 | -0.3 | 5.8 | 2.7 | 0.07 | .
O=C(Nc1cccc(Br)c1)c1ccc(OC2CSC2)cc1 | -2.0 | . | -0.1 | -11.7 | 14.3* | -0.13 | 0.9
O=C(Cc1coc2ccc3ccccc3c12)N1CCc2ccccc21 | -12.5 | -27.0 | -0.4 | -10.2 | 0.9 | 0.46 | .
COc1ccc(N2CCN(C(c3ccc4ncccc4c3)c3nnnn3C(C)(C)C)CC2)cc1 (stereo not given) | -16.6 | 27.8 | -0.5 | -0.2 | 11.2* | 0.7 | -0.4
CCCn1nnnc1NCc1c(F)cccc1Cl | -0.2 | . | -0.2 | -9.2 | -1.7 | -0.7 | .
O=C(O)CCN1C(=O)c2ccc(NC(=O)Cc3ccc(Cl)cc3)cc2C1=O | -5.8 | . | -0.2 | -3.8 | -0.1 | 0.13 | .
O=C(CSc1nc2nn(-c3ccccc3)c(=O)c-2c2n1CCCCC2)NCCCc1ccccc1 | -6.4 | -133.3 | -0.2 | -7.8 | 17.8* | . | 2.3
COc1cccc(Nc2ccccc2C(=O)O)c1 | -7.6 | . | -0.3 | -5.8 | 1.7 | 0.08 | .
O=C(Cn1cnc2ccccc2c1=O)Nc1cccc(-c2nnc3n2CCCCC3)c1 | -20.6 | 33.3 | -0.2 | -11.1 | 1.5 | . | .
CC(C)(C)/C(O)=C/c1nc2ccccc2[nH]c1=O | -14.5 | . | -0.3 | -5.6 | -2.8 | -0.02 | .
Cc1occc1C(=O)N/N=C/C(Br)=C\c1ccccc1 | -22.6 | . | . | -3.3 | 28.0* | . | 4.7
COc1ccc(C(=O)Nc2cccc(C)c2)cc1 | -10.8 | . | -0.1 | -4.2 | 11.9* | 0.14 | 0.1
CC(C)CNC(=S)NNC(=O)CC(C)O (stereo not given) | -18.3 | 42.1 | -0.1 | 3.0 | 11.1* | -0.02 | 1.3
O=C(COC(=O)[C@H](Cc1ccccc1)NC(=O)c1ccco1)NC(c1ccccc1)c1ccccc1 | -12.3 | 13.0 | 0.5 | -10.9 | 5.4 | 0.24 | .
CC(C)c1ccc(CN(C(=O)/C=C/c2ccco2)C2CCS(=O)(=O)C2)cc1 (stereo not given) | -2.7 | . | . | -1.3 | 2.3 | 0.21 | .
O=C(NCCCn1ccnc1)/C(=C\c1cccnc1)NC(=O)c1ccccc1F | -14.2 | 28.6 | -0.3 | -6.4 | 20.9* | 0 | -2.1
